Measured values from ChEMBL document CHEMBL1833880, “Biologically active arborinane-type triterpenoids and anthraquinones from Rubia yunnanensis” (J Nat Prod, 2011).
In brackets after ≈: the same amount, converted by molar mass. Activity calls are given as the source filed them. No cut-off for these calls is given here.

Columns and labels:
[1] = tested on: SMMC-7721; assay: Cytotoxicity against human SMMC7721 cells at >10 uM after 48 hrs by SRB assay; format: functional, cell-based
[2] = tested on: A549; assay: Cytotoxicity against human A549 cells at >10 uM after 48 hrs by SRB assay; format: functional, cell-based
[3] = tested on: HeLa; assay: Cytotoxicity against human HeLa cells after 48 hrs by SRB assay; format: functional, cell-based
How it was run: (§1)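 Cells plated 24 h, then exposed to serial dilutions up to 20 μg/mL for 48 h at 37 °C in 5% CO2. They were fixed with cold 50% TCA for 1 h at 4 °C, stained with 0.4% SRB in 1% acetic acid for 15 min, and the bound dye was dissolved in 10 mM Tris base. Absorbance was read at 560 nm. IC50 was taken from triplicate tests.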

[4] = tested on: Staphylococcus aureus; assay: Antibacterial activity against Staphylococcus aureus CGMCC1.2465 after 24 hrs by turbidimetric method; format: functional; conditions: for MIC50: CGMCC1.2465, 24 h
How it was run: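 Inoculum was adjusted by OD620 to McFarland 0.5 and diluted to 1 × 10^6 cfu/mL. It was exposed to serial dilutions up to 25 μg/mL in Mueller-Hinton broth at 37 °C for 24 h, and absorbance was read at 620 nm. MIC50 was taken from triplicate tests. Ampicillin was the reference.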

[5] = tested on: SMMC-7721; assay: Cytotoxicity against human SMMC7721 cells after 48 hrs by SRB assay; format: functional, cell-based; conditions: SMMC-7721, 48 h
How it was run: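 Cells seeded 24 h, then exposed to serial dilutions (top concentration 20 μg/mL) for 48 h at 37 °C, 5% CO2. Fixed with ice-cold 50% TCA at 4 °C for 1 h, stained 15 min with 0.4% SRB in 1% acetic acid, dye solubilized in 10 mM Tris base, absorbance at 560 nm. Triplicate; IC50 reported. Paclitaxel and camptothecin as positive controls.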

[6] = tested on: HeLa; assay: Cytotoxicity against human HeLa cells at >10 uM after 48 hrs by SRB assay; format: functional, cell-based
[7] = tested on: Candida albicans; assay: microbe, parasite or virus in culture; format: functional; conditions: CGMCC 2.2086, 24 h
[8] = tested on: A549; assay: Cytotoxicity against human A549 cells after 48 hrs by SRB assay; format: functional, cell-based; conditions: A549, 48 h; how it was run: as §1

Compound | Activity [1] | Activity [2] | IC50 [3] | other results
CC(=O)O[C@@H]1C[C@@H](C(C)C)[C@]2(CO)CC[C@@]3(C)[C@H]4C(=CC[C@]3(C)[C@@H]12)[C@@]1(C)C=CC(=O)C(C)(C)[C@@H]1C[C@@H]4O | inactive | inactive | 7.9 µM | –
CC(=O)OC[C@@]12CC[C@@]3(C)[C@H]4C(=CC[C@]3(C)[C@H]1[C@H](O)C[C@H]2C(C)C)[C@@]1(C)CC[C@H](O[C@@H]2O[C@H](CO[C@@H]3O[C@H](CO)[C@@H](O)[C@H](O)[C@H]3O)[C@@H](O)[C@H](O)[C@H]2O)C(C)(C)[C@@H]1C[C@@H]4O | inactive | inactive | 2.2 µM | –
CC(=O)OC[C@H]1O[C@@H](Oc2cc3c(c(O)c2C)C(=O)c2ccc(O)cc2C3=O)[C@H](O[C@@H]2O[C@@H](C)[C@H](O)[C@@H](O)[C@H]2O)[C@@H](O)[C@@H]1O | inactive | inactive | 4.2 µM | –
O=C1c2ccccc2C(=O)c2cc(CO)c(O)cc21 | inactive | inactive | 3 µM | –
Cc1c(O)cc2c(c1O)C(=O)c1ccc(O)cc1C2=O | – | – | – | MIC50 [4]: 21.5 µM (≈ 5.81 µg/mL)
COC1=CC(=O)c2ccccc2C1=O [2-Methoxy-1,4-naphthoquinone] | – | inactive | – | IC50 [5]: 4.3 µM; Activity [6]: inactive; MIC50 [7]: 16 µM (≈ 3.01 µg/mL); Activity [4]: inactive
CC1(C)S[C@@H]2[C@H](NC(=O)[C@H](N)c3ccccc3)C(=O)N2[C@H]1C(=O)O [AMPICILLIN] | – | – | – | MIC50 [4]: 0.1 µM (≈ 0.0349 µg/mL)
CC[C@@]1(O)C(=O)OCc2c1cc1n(c2=O)Cc2cc3ccccc3nc2-1 [CAMPTOTHECIN] | – | – | – | IC50 [5]: 0.003 µM
Clc1ccc(COC(Cn2ccnc2)c2ccc(Cl)cc2Cl)c(Cl)c1 (stereo not drawn) [MICONAZOLE NITRATE] | – | – | – | MIC50 [7]: 0.9 µM
CC(=O)O[C@H]1C(=O)[C@@]2(C)[C@H]([C@H](OC(=O)c3ccccc3)[C@]3(O)C[C@H](OC(=O)[C@H](O)[C@@H](NC(=O)c4ccccc4)c4ccccc4)C(C)=C1C3(C)C)[C@]1(OC(C)=O)CO[C@@H]1C[C@@H]2O [PACLITAXEL] | – | – | 0.6 µM | –
CC(=O)O[C@@H]1C[C@@H](C(C)C)[C@]2(CO)CC[C@@]3(C)[C@H]4C(=CC[C@]3(C)[C@@H]12)[C@@]1(C)CC[C@H](O)C(C)(C)[C@@H]1C[C@@H]4O [RUBIARBONOL G] | inactive | – | 2.2 µM | MIC50 [7]: 10.8 µM (≈ 5.58 µg/mL); IC50 [8]: 7 µM; MIC50 [4]: > 25 µM
CC(C)[C@@H]1C[C@@H](O)[C@H]2[C@@]1(C)CC[C@@]1(C)C3=CC[C@H]4C(C)(C)[C@@H](O)CC[C@]4(C)C3=CC[C@]21C [RUBIYUNNANOL A] | inactive | – | – | IC50 [6]: > 10 µM; IC50 [8]: 9.8 µM
CC(C)[C@@H]1CC=C2[C@@]1(C)CC[C@@]1(C)[C@H]3C(=CC[C@]21C)[C@@]1(C)CC[C@H](O)C(C)(C)[C@@H]1C[C@@H]3O [RUBIYUNNANOL B] | inactive | – | 5.3 µM | IC50 [8]: 8.2 µM
